# Reference: ChEMBL document CHEMBL5058577, “EUbOPEN Chemogenomics Library 2 (Multiplex)” (2022)
# Tested on: U2OS
# Assay: Multiplex assay against U2OS
# Assay type: toxicity, cell-based
# Conditions: human
# Summary of the method: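 Live cells were stained at seeding with Hoechst33342, BioTracker Green Microtubule Cytoskeleton Dye, MitoTracker Red and Annexin V Alexa Fluor 680, then imaged on a CQ1 microscope at 37°C and 5% CO2 after compound addition. CellPathfinder machine-learning gating split cells into Hoechst high-intensity objects or normal cells. Normal cells were split into healthy, pyknosed or fragmented nuclei, and pyknosed cells into mitotic or apoptotic. Tubulin, mitochondrial-mass and membrane-permeability phenotypes are per cents of healthy-nucleus cells.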
# [1] = 12 h, 1 µM, compound concentration 1 uM, replicate 1
# [2] = 12 h, 1 µM, compound concentration 1 uM, replicate 2
# [3] = 12 h, 10 µM, compound concentration 10 uM, replicate 1
# [4] = 12 h, 10 µM, compound concentration 10 uM, replicate 2
# [5] = 24 h, 1 µM, compound concentration 1 uM, replicate 1
# [6] = 24 h, 1 µM, compound concentration 1 uM, replicate 2
# [7] = 24 h, 10 µM, compound concentration 10 uM, replicate 1
# [8] = 24 h, 10 µM, compound concentration 10 uM, replicate 2
# [9] = 48 h, 1 µM, compound concentration 1 uM, replicate 1
# [10] = 48 h, 1 µM, compound concentration 1 uM, replicate 2
# [11] = 48 h, 10 µM, compound concentration 10 uM, replicate 1
# [12] = 48 h, 10 µM, compound concentration 10 uM, replicate 2
compound,measurement,setting,value
C[C@@H]1CC(=O)Nc2cccc(-c3ccc4c(c3)c(-c3cnn(C)c3)nn4C)c2N1,Population Apoptotic (%),[1],92%
same,Population Fragmented Nuclei (%),[1],20%
same,Population Healthy Nuclei (%),[1],73%
same,Population Hoechst High Intensity Objects (%),[1],1%
same,Population Membrane Permeable-Phenotype (%),[1],7%
same,Population Mitochondria Different-Phenotype (%),[1],4%
same,Population Mitotic Cells (%),[1],7%
same,Population Normal (%),[1],98%
same,Population Pyknosed Nuclei (%),[1],6%
same,Population Tubulin-Different-Phenotype (%),[1],6%
same,Total Cell Count,[1],233
same,Population Apoptotic (%),[2],88%
same,Population Fragmented Nuclei (%),[2],16%
same,Population Healthy Nuclei (%),[2],75%
same,Population Membrane Permeable-Phenotype (%),[2],5%
same,Population Mitochondria Different-Phenotype (%),[2],2%
same,Population Mitotic Cells (%),[2],11%
same,Population Pyknosed Nuclei (%),[2],7%
same,Population Tubulin-Different-Phenotype (%),[2],2%
same,Total Cell Count,[2],116
same,Population Apoptotic (%),[3],86%
same,Population Fragmented Nuclei (%),[3],29%
same,Population Healthy Nuclei (%),[3],58%
same,Population Hoechst High Intensity Objects (%),[3],2%
same,Population Membrane Permeable-Phenotype (%),[3],11%
same,Population Mitochondria Different-Phenotype (%),[3],11%
same,Population Mitotic Cells (%),[3],13%
same,Population Normal (%),[3],97%
same,Population Pyknosed Nuclei (%),[3],12%
same,Population Tubulin-Different-Phenotype (%),[3],8%
same,Total Cell Count,[3],235
same,Population Apoptotic (%),[4],33%
same,Population Fragmented Nuclei (%),[4],21%
same,Population Healthy Nuclei (%),[4],74%
same,Population Hoechst High Intensity Objects (%),[4],1%
same,Population Membrane Permeable-Phenotype (%),[4],7%
same,Population Mitochondria Different-Phenotype (%),[4],7%
same,Population Mitotic Cells (%),[4],66%
same,Population Normal (%),[4],98%
same,Population Pyknosed Nuclei (%),[4],4%
same,Total Cell Count,[4],76
same,Population Apoptotic (%),[5],95%
same,Population Fragmented Nuclei (%),[5],20%
same,Population Healthy Nuclei (%),[5],71%
same,Population Hoechst High Intensity Objects (%),[5],2%
same,Population Membrane Permeable-Phenotype (%),[5],5%
same,Population Mitochondria Different-Phenotype (%),[5],2%
same,Population Mitotic Cells (%),[5],4%
same,Population Normal (%),[5],97%
same,Population Pyknosed Nuclei (%),[5],7%
same,Population Tubulin-Different-Phenotype (%),[5],2%
same,Total Cell Count,[5],294
same,Population Apoptotic (%),[6],100%
same,Population Fragmented Nuclei (%),[6],22%
same,Population Healthy Nuclei (%),[6],74%
same,Population Hoechst High Intensity Objects (%),[6],1%
same,Population Membrane Permeable-Phenotype (%),[6],1%
same,Population Mitochondria Different-Phenotype (%),[6],1%
same,Population Mitotic Cells (%),[6],0%
same,Population Normal (%),[6],98%
same,Population Pyknosed Nuclei (%),[6],4%
same,Population Tubulin-Different-Phenotype (%),[6],0%
same,Total Cell Count,[6],152
same,Population Apoptotic (%),[7],90%
same,Population Fragmented Nuclei (%),[7],24%
same,Population Healthy Nuclei (%),[7],63%
same,Population Hoechst High Intensity Objects (%),[7],4%
same,Population Membrane Permeable-Phenotype (%),[7],7%
same,Population Mitochondria Different-Phenotype (%),[7],6%
same,Population Mitotic Cells (%),[7],10%
same,Population Normal (%),[7],95%
same,Population Pyknosed Nuclei (%),[7],11%
same,Population Tubulin-Different-Phenotype (%),[7],3%
same,Total Cell Count,[7],266
same,Population Apoptotic (%),[8],83%
same,Population Fragmented Nuclei (%),[8],15%
same,Population Healthy Nuclei (%),[8],78%
same,Population Hoechst High Intensity Objects (%),[8],1%
same,Population Membrane Permeable-Phenotype (%),[8],6%
same,Population Mitochondria Different-Phenotype (%),[8],1%
same,Population Mitotic Cells (%),[8],16%
same,Population Normal (%),[8],98%
same,Population Pyknosed Nuclei (%),[8],6%
same,Population Tubulin-Different-Phenotype (%),[8],4%
same,Total Cell Count,[8],97
same,Population Apoptotic (%),[9],100%
same,Population Fragmented Nuclei (%),[9],19%
same,Population Healthy Nuclei (%),[9],73%
same,Population Hoechst High Intensity Objects (%),[9],1%
same,Population Membrane Permeable-Phenotype (%),[9],4%
same,Population Mitochondria Different-Phenotype (%),[9],2%
same,Population Mitotic Cells (%),[9],0%
same,Population Normal (%),[9],98%
same,Population Pyknosed Nuclei (%),[9],6%
same,Population Tubulin-Different-Phenotype (%),[9],3%
same,Total Cell Count,[9],437
same,Population Fragmented Nuclei (%),[10],13%
same,Population Healthy Nuclei (%),[10],77%
same,Population Membrane Permeable-Phenotype (%),[10],2%
same,Population Pyknosed Nuclei (%),[10],8%
same,Population Tubulin-Different-Phenotype (%),[10],2%
same,Total Cell Count,[10],224
same,Population Apoptotic (%),[11],100%
same,Population Fragmented Nuclei (%),[11],28%
same,Population Healthy Nuclei (%),[11],65%
same,Population Hoechst High Intensity Objects (%),[11],3%
same,Population Membrane Permeable-Phenotype (%),[11],8%
same,Population Mitochondria Different-Phenotype (%),[11],3%
same,Population Mitotic Cells (%),[11],0%
same,Population Normal (%),[11],96%
same,Population Pyknosed Nuclei (%),[11],5%
same,Population Tubulin-Different-Phenotype (%),[11],5%
same,Total Cell Count,[11],394
same,Population Fragmented Nuclei (%),[12],23%
same,Population Healthy Nuclei (%),[12],71%
same,Population Hoechst High Intensity Objects (%),[12],4%
same,Population Membrane Permeable-Phenotype (%),[12],3%
same,Population Mitochondria Different-Phenotype (%),[12],0%
same,Population Normal (%),[12],95%
same,Population Pyknosed Nuclei (%),[12],4%
same,Population Tubulin-Different-Phenotype (%),[12],3%
same,Total Cell Count,[12],149
